# Most compounds without a hit are left out; they make up all but 3.9% or so of the library.
# CRFBP-R2 block = antagonists of CRF-BP/CRF-R2 complex, primary screen, cell-based, HEK293, calcium dye fluorescence, uHTS; CRF-induced calcium fluorescence; inhibition, % at 11.8 µM; 0.59% of 350,000 active; AID 588475, 2011;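 active means inhibition of the ligand-induced calcium signal above about 50% at the single tested concentration, limit read from the data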
# ANO1 block = TMEM16A chloride channel inhibitors, primary screen, cell-based, HTS; 1.2% of 310,000 active; HEK293 TMEM16A/YFP iodide influx fluorescence, ionomycin; Anoctamin-1 (Mus musculus), Q8BHY3; normalized B-score (activity score, 25-100; higher = stronger inhibition) at 10 µM;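 active means ratio plate-corrected score three or more library SD toward inhibition, starting fluorescence score within five deviations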;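 further: score derived from kinetic fluorescence span divided by baseline fluorescence per well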
# TAAR1 antagonist = human TAAR1 antagonists, primary screen, Fluo-8 calcium fluorescence, CHO RD-HGA16 cells. Trace amine-associated receptor 1 (Homo sapiens), Q96RJ0. antagonist. inhibition, % at 3 µM. 1.5% of 360,000 active. AID 624466, 2012;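 active means inhibition above a per-plate cutoff, the mean inhibition of test compounds on that plate plus 3 SD, cut at about 49% in these data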;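 further: 0% = DMSO plus EC80 beta-PEA response and 100% = DMSO alone without agonist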
# Target sequence (Q96RJ0 whole entry, looked up): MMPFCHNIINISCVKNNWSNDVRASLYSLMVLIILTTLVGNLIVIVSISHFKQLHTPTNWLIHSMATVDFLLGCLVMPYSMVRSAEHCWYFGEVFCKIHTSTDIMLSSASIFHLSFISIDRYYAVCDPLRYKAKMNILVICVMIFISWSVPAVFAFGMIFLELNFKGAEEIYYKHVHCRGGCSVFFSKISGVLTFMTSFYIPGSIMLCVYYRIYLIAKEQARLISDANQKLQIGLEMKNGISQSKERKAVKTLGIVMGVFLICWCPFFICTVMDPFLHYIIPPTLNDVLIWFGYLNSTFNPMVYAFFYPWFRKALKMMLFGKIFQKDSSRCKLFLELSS
#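 Test system: RD-HGA16 CHO cells with stable hTAAR1 and Gα16 / Probe or stimulus: EC80 β-phenethylamine stimulus / Times: seeding 17-24 h prior, 75-min 37 °C, 30-min RT dye loading / Detection: Fluo-8 calcium-sensitive fluorescence / Read-out basis: % inhibition scaled between DMSO and EC80 PEA controls / Repeats: singlicate, one well per test compound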
# CRFBP-R2 agonist = agonists of CRF-BP/CRF-R2 complex, primary screen, cell-based, HEK293, calcium dye fluorescence, uHTS; AID 588473, 2011; calcium dye fluorescence (FLIPR); percent of saturating CRF peptide response; CRF-binding protein / CRF receptor 2 complex (human); activation, % at 13.2 µM; 0.46% of 350,000 active;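 active means activation of at least 50%, plus an integration ratio under a set limit after plate pattern correction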;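 further: plate controls were neutral control wells without compound for no effect and CRF at EC100 for full effect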
# ANO1 activ = TMEM16A chloride channel activators or potentiators, primary screen, cell-based, HTS. Anoctamin-1 (Mus musculus), Q8BHY3. HEK293 TMEM16A/YFP-H148Q/I152L, iodide quench fluorescence; active compounds read low. B-score at 10 µM. 0.3% of 340,000 active;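 active means fluorescence-ratio B-score plate-corrected deviation score at least 3 library SD below zero, with starting fluorescence score within 5 deviations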;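 further: channel opened by trigger with iodide after compound preincubation; score built on the fluorescence ratio of max minus min over baseline; more negative score means more quench and so TMEM16A activation or potentiation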
# TAAR1 agonist = human TAAR1 agonists, primary screen, Fluo-8 calcium fluorescence, CHO RD-HGA16 cells | vehicle wells 0%, saturating PEA agonist 100% | activation, % at 3 µM | 0.99% of 360,000 active | AID 624467, 2012;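 active means activation above the mean activation of all test compounds in the run plus 3 SD, cut at about 38% in these data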
#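 System: CHO RD-HGA16 cells carrying human TAAR1 plus Gα16; Incubation: 17-24 h seeding, 75 min 37 °C dye, 30 min RT; Measured by: Fluo-8 fluorescence, 5 s baseline then 140 s kinetic read; Control set: DMSO and PEA EC100; Replication: single well for each compound.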
# TAAR1 ag confirm = human TAAR1 agonists, retest of hits, confirmation, Fluo-8 calcium fluorescence, CHO RD-HGA16 cells | 82% of 2,400 active | shares compounds with TAAR1 agonist | AID 651783, 2012 | activation, % at 3 µM | scaled: DMSO 0%, maximal phenethylamine 100%;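 active means activation above a cutoff set at the run's mean compound activation plus 3 SD, cut at about 39% in these data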
# Ga16 ag counter = nonselective calcium mobilization agonists, CHO-Ga16 cells, counter-screen for hTAAR1 agonist project, cell-based, fluorescence, CHO-Ga16 parental line; 50% of 2,400 active; activation, % at 3 µM; Fluo-8 calcium fluorescence; normalized to maximal ATP response, DMSO zero; shares compounds with TAAR1 agonist;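 active means activation above the run cutoff, the mean activation over all tested wells plus 3 SD, cut at about 12% in these data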;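 further: 0% = DMSO wells and 100% = maximal ATP response on the peak over basal ratio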
# TAAR1 desensitize = TAAR1 desensitization by agonist hits, confirmation, counter-screen for TAAR1 agonist project, cell-based, fluorescence, tachyphylaxis; 46% of 2,400 active; CHO RD-HGA16 hTAAR1, Fluo-8 calcium, beta-PEA response inhibition; inhibition, % at 3 µM; shares compounds with TAAR1 agonist; AID 651951, 2012;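 active means inhibition above the run cutoff, the mean inhibition of all test compounds plus 3 SD, cut at about 49% in these data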;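 further: beta-PEA stimulus applied at its EC80; loss of beta-PEA calcium signal after compound pretreatment read as receptor desensitization; 0% = DMSO with beta-PEA at EC80 and 100% = DMSO alone without agonist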
# Ga16 antag count = inhibition of ATP-evoked calcium response in CHO-Ga16 cells, counter-screen for TAAR1 agonist project, cell-based, fluorescence; shares compounds with TAAR1 agonist; CHO-Ga16 ATP-induced calcium, Fluo-8 fluorescence; inhibition, % at 3 µM; 39% of 2,400 active; AID 651952, 2012;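 active means inhibition above the plate's mean compound inhibition plus 3 SD, computed per plate, cut at about 22% in these data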;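 further: 0% = EC80 ATP with DMSO and 100% = DMSO wells without ATP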
# * hit, by the source's call; i = inactive; x = no result shown.
SMILES,CRFBP-R2 block,ANO1 block,TAAR1 antagonist,CRFBP-R2 agonist,ANO1 activ,TAAR1 agonist,TAAR1 ag confirm,Ga16 ag counter,TAAR1 desensitize,Ga16 antag count
Cn1cccc1/C=C1\CCC/C(=C\c2cccn2C)C1=O,-185,i,88*,155*,i,165*,33,36*,36,46*
Cc1cc(C(=O)Nc2c(C)n(C)n(-c3ccccc3)c2=O)c2ccccc2n1,13,i,0,-2,i,7,x,x,x,x
CCN(Cc1ccncc1)Cc1c(O)ccc2ccccc12,4,x,-7,-1,i,53*,55*,2,21,7
COc1cccc(NC(=O)c2nnn(Cc3ccc(Br)cc3F)c2N)c1,-54,i,53*,16,i,59*,76*,32*,59*,36*
O=C(N[C@H](C(=O)N1CCC[C@H]1C(=O)NCCc1ccccc1Cl)C1CCCCC1)c1ccccc1,x,x,66*,x,x,64*,76*,2,85*,-2
COc1ccccc1CCN1C(=S)NC(C)(C)CC1(C)O (stereo unspecified),-1,i,6,0,i,51*,74*,0,43,9
Cc1ccc(Nc2ncccc2C(=O)NCc2cccs2)c(C)c1,-110,i,12,4,i,19,x,x,x,x
CNC(=O)C[C@H]1C(=O)N(CCc2ccccc2)C[C@@H]1c1ccc(OC)cc1,6,x,5,0,x,42*,76*,-1,16,4
CCCCn1c(N)c(N(CCOC)C(=O)c2sc3cc(F)ccc3c2Cl)c(=O)[nH]c1=O,8,i,-20,0,i,4,x,x,x,x
Cc1ccc(O)c(NC(=S)NC(=O)Cc2ccc(Cl)cc2)c1,-87,i,106*,179*,i,155*,140*,117*,106*,102*
Cc1cccc(NC(=O)COC(=O)c2nn(-c3ccccc3C(F)(F)F)cc2O)c1C,-12,x,5,-1,x,7,x,x,x,x
Cc1occc1C(=O)NNC(=S)Nc1ccccc1C(F)(F)F,-5,i,-15,0,i,7,x,x,x,x
O=C(Cn1cnc([N+](=O)[O-])c1)NCCc1ccccc1,24,i,x,0,i,x,x,1,x,-2
CCN(CCn1cccn1)C(=O)c1ccc(OC2CCN(C(=O)COC)CC2)cc1,6,i,-18,1,i,3,x,x,x,x
COC(=O)c1ccc(-c2ccc(CNCC(O)c3ccccc3)o2)cc1 (stereo unspecified),-18,i,2,-1,i,39*,26,5,14,5
CCOc1cccc(-c2c(C(=O)N/N=C/c3ccc(Br)cc3)nnn2-c2nonc2N)c1,-40,i,37,1,i,102*,97*,82*,58*,48*
O=C(NN=Cc1c(F)c(F)c(F)c(F)c1F)c1ccc(NS(=O)(=O)c2cccs2)cc1,-15,x,5,-1,i,-1,x,x,x,x
C/C(=N\NC(=O)c1nnn(-c2nonc2N)c1-c1ccc2c(c1)OCO2)c1cccs1,-69,i,96*,44,i,144*,127*,101*,91*,61*
Cc1nn(CC(C)C)c(Cl)c1C(=O)NCC1CCCO1 (stereo unspecified),-13,x,-9,0,x,4,x,x,x,x
O=C(Nc1cccc(N2C(=O)C=CC2=O)c1)c1cccs1,x,i,22,x,i,57*,27,19*,24,22*
Cc1sc2nc(CSC(C)C(=O)Nc3ccc(Cl)cn3)[nH]c(=O)c2c1C (stereo unspecified),-9,x,13,3,i,3,x,x,x,x
CCN1CCN(C(=O)c2ccc3c(c2)N(Cc2ccc(C)cc2)CCS3)CC1,-13,i,-22,-1,i,3,x,x,x,x
CSCCC(c1nc2ccccc2[nH]1)n1c(/C=C/c2ccc(F)c(F)c2)nc2ccccc21 (stereo unspecified),x,x,-3,x,x,-1,x,x,x,x
COC(=O)c1sccc1NC(=O)Nc1ccccc1Cl,-4,i,-2,0,i,-2,x,x,x,x
NC(Cc1ccc(F)cc1)c1csc(Nc2ccc(C(F)(F)F)cn2)n1 (stereo unspecified),x,x,45,x,x,74*,49*,27*,38,35*
NC(c1ccccc1)c1csc(NC(=O)Nc2cccc(Cl)c2)n1 (stereo unspecified),x,x,29,x,x,64*,74*,22*,57*,36*
CCOC(=O)C1(Cc2cccc(OC)c2)CCN(Cc2cccc(OC)c2O)CC1,-4,i,10,0,i,6,x,x,x,x
CC1CCN(c2ccc(NC(=O)Cc3ccccc3)cc2)CC1,-2,i,53*,0,i,84*,-1,20*,1,13
CSc1cccc(CN(C)C(=O)C2CCC(=O)N(CCCN3CCCC3=O)C2)c1 (stereo unspecified),-14,i,-11,2,i,0,x,x,x,x
O=C(/C=C/c1ccc(O)c(O)c1)OC(Cc1ccc(O)c(O)c1)C(=O)O (stereo unspecified),-12,i,-3,0,i,0,x,x,x,x

# Compound activity: PubChem, several laboratories
